# Measurements: ChEMBL document CHEMBL2440107, “Quinazolino linked 4β-amidopodophyllotoxin conjugates regulate angiogenic pathway and control breast cancer cell proliferation” (Bioorg Med Chem, 2013)
# Calls of active or inactive are those of the source. The calls are words filed in the database; no cut-off is given here.
# How the values were obtained:
# MCF7 [1] = assay: Cell cycle arrest in human MCF7 cells assessed as accumulation at G0 phase at 4 uM after 24 hrs by propidium iodide staining-based flow cytometric analysis (reference value: 3%); format: functional
# MCF7 [2] = assay: Cell cycle arrest in human MCF7 cells assessed as accumulation at S phase at 4 uM after 24 hrs by propidium iodide staining-based flow cytometric analysis (reference value: 5%); format: functional
# MCF7 [3] = assay: Cell cycle arrest in human MCF7 cells assessed as accumulation at G1 phase at 4 uM after 24 hrs by propidium iodide staining-based flow cytometric analysis (reference value: 77%); format: functional
# MCF7 [4] = assay: Cell cycle arrest in human MCF7 cells assessed as accumulation at G2/M phase at 4 uM after 24 hrs by propidium iodide staining-based flow cytometric analysis (reference value: 15%); format: functional
# MCF7 [5] = assay: Antimitotic activity in human MCF7 cells assessed as downregulation of Cdk1 protein expression at 4 uM after 24 hrs by Western blotting analysis; format: functional, cell-based
# MCF7 [6] = assay: Antiangiogenic activity in human MCF7 cells assessed as upregulation of STAT1 protein expression at 4 uM after 24 hrs by Western blotting analysis; format: functional, cell-based
# PANC-1 = assay: Cytotoxicity against human PANC1 cells assessed as cell viability at 0.5 to 32 uM after 24 hrs by MTT assay; format: functional, cell-based
# How it was run: (§1)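 Cells seeded at 10,000/well, incubated overnight, then exposed 24 h to 0.5–32 µM, etoposide as standard. MTT added, 2 h at 37 °C; formazan solubilised in extraction buffer, OD read at 570 nm; percent viability determined. Triplicates, Student t-test.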
# MCF7 [7] = assay: Cytotoxicity against human MCF7 cells assessed as cell viability at 0.5 to 32 uM after 24 hrs by MTT assay; format: functional, cell-based; how it was run: as §1
# MCF7 [8] = assay: Antimitotic activity in human MCF7 cells assessed as upregulation of cyclin B1 protein expression at 4 uM after 24 hrs by Western blotting analysis; format: functional, cell-based
# MCF7 [9] = assay: Antiangiogenic activity in human MCF7 cells assessed as downregulation of phosphorylated ERK1/2 protein expression at 4 uM after 24 hrs by Western blotting analysis; format: functional, cell-based
# MCF7 [10] = assay: Induction of apoptosis in human MCF7 cells assessed as upregulation of cytochrome-c protein expression in cytosol at 4 uM after 24 hrs by Western blotting analysis; format: functional, cell-based
# MCF7 [11] = assay: Induction of apoptosis in human MCF7 cells assessed as upregulation of caspase-9 protein expression at 4 uM after 24 hrs by Western blotting analysis; format: functional, cell-based
# MDA-MB-231 = assay: Cytotoxicity against human MDA-MB-231 cells assessed as cell viability at 0.5 to 32 uM after 24 hrs by MTT assay; format: functional, cell-based; how it was run: as §1
# HUVEC [12] = assay: Cytotoxicity against HUVEC assessed as cell viability at 1 uM after 6 hrs by MTT assay; format: cell-based; settings: human
# How it was run: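 HUVEC at 10,000 cells/well exposed for 6 h across 0.5–32 µM; percent viability plotted, etoposide as standard. Triplicates, Student t-test.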
# MCF7 [13] = assay: Antiangiogenic activity in human MCF7 cells assessed as downregulation of VEGF-A protein expression at 4 uM after 24 hrs by Western blotting analysis; format: functional, cell-based
# MCF7 [14] = assay: Antimitotic activity in human MCF7 cells assessed as upregulation of p53 protein expression at 4 uM after 24 hrs by Western blotting analysis; format: functional, cell-based
# MCF7 [15] = assay: Antiangiogenic activity in human MCF7 cells assessed as downregulation of AKT phosphorylation at Ser473 at 4 uM after 24 hrs by Western blotting analysis; format: functional, cell-based
# MCF7 [16] = assay: Antiinvasive activity in human MCF7 cells assessed as downregulation of alphaVbeta3 integrin protein expression at 4 uM after 24 hrs by Western blot analysis; format: functional, cell-based
# MCF7 [17] = assay: Antiangiogenic activity in human MCF7 cells assessed as downregulation of STAT3 protein expression at 4 uM after 24 hrs by Western blotting analysis; format: functional, cell-based
# MCF7 [18] = assay: Antiangiogenic activity in human MCF7 cells assessed as downregulation of ERK1/2 protein expression at 4 uM after 24 hrs by Western blotting analysis; format: functional, cell-based
# MCF7 [19] = assay: Antiangiogenic activity in human MCF7 cells assessed as effect on AKT1 protein expression at 4 uM after 24 hrs by Western blotting analysis; format: functional, cell-based
# HUVEC [20] = assay: Antiangiogenic activity in HUVEC assessed as inhibition of VEGF-A-induced tube formation at 1 uM after 6 hrs by inverted microscopic analysis; format: functional, cell-based; settings: Homo sapiens
# How it was run: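 HUVEC (ECM medium, 5% FBS, 1% ECGS) seeded at 5×10^3 cells/well on EC matrix solidified at 37 °C, grown 12 h in endothelial growth media, then treated at 1 µM final for about 6 h. Tube formation examined by inverted microscopy. Etoposide as reference.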
# MCF7 [21] = assay: Disruption of mitochondrial membrane potential in human MCF7 cells at 4 uM after 24 hrs by JC-1 dye-based fluorescence assay; format: functional, cell-based
# How it was run: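 MCF-7 cells exposed 24 h at 4 µM, etoposide as reference, then stained with 2.5 µM JC-1 for 20 min at room temperature. Fluorescence imaging: red J-aggregates indicate intact potential, green monomers indicate loss, read as red-to-green shift.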
SMILES,Activity (MCF7 [1]),Activity (MCF7 [2]),Activity (MCF7 [3]),Activity (MCF7 [4]),Activity (MCF7 [5]),Activity (MCF7 [6]),Activity (PANC-1),Activity (MCF7 [7]),Activity (MCF7 [8]),Activity (MCF7 [9]),Activity (MCF7 [10]),Activity (MCF7 [11]),Activity (MDA-MB-231),Activity (HUVEC [12]),Activity (MCF7 [13]),Activity (MCF7 [14]),Activity (MCF7 [15]),Activity (MCF7 [16]),Activity (MCF7 [17]),Activity (MCF7 [18]),further results
COc1cc([C@@H]2c3cc4c(cc3[C@@H](NC(=O)CCCCOc3ccc5nc(C)n(-c6ccc(Cl)c(Cl)c6)c(=O)c5c3)[C@H]3COC(=O)[C@H]23)OCO4)cc(OC)c1OC,12%,5%,49%,34%,,,,,,,,,,,,,,,,,
COc1ccc(-n2c(C)nc3ccc(OCCCCCC(=O)N[C@@H]4c5cc6c(cc5[C@@H](c5cc(OC)c(OC)c(OC)c5)[C@H]5C(=O)OC[C@@H]54)OCO6)cc3c2=O)cc1,8%,4%,47%,41%,Active,Active,Active,Active,Active,Active,Active,Active,Active,Non-toxic,Active,Active,Active,Active,Active,Active,Activity (MCF7 [19]): inactive
COc1cc(OC)cc(-n2c(C)nc3ccc(OCCCCC(=O)N[C@@H]4c5cc6c(cc5[C@@H](c5cc(OC)c(OC)c(OC)c5)[C@H]5C(=O)OC[C@@H]54)OCO6)cc3c2=O)c1,6%,6%,49%,39%,,,,,,,,,,,,,,,,,
COc1cc([C@@H]2c3cc4c(cc3[C@@H](NC(=O)CCCCCOc3ccc5nc(C)n(-c6ccc(F)cc6)c(=O)c5c3)[C@H]3COC(=O)[C@H]23)OCO4)cc(OC)c1OC,14%,4%,37%,45%,Active,Active,Active,Active,Active,Active,Active,Active,Active,Non-toxic,Active,Active,Active,Active,Active,Active,inhibition (HUVEC [20]): Active; Activity (MCF7 [21]): Active; Activity (MCF7 [19]): inactive
COc1cc([C@@H]2c3cc4c(cc3[C@@H](NC(=O)CCCCOc3ccc5nc(C)n(-c6cc(OC)c(OC)c(OC)c6)c(=O)c5c3)[C@H]3COC(=O)[C@H]23)OCO4)cc(OC)c1OC,10%,5%,51%,35%,,,,,,,,,,,,,,,,,
COc1cc(OC)cc(-n2c(C)nc3ccc(OCCCCCC(=O)N[C@@H]4c5cc6c(cc5[C@@H](c5cc(OC)c(OC)c(OC)c5)[C@H]5C(=O)OC[C@@H]54)OCO6)cc3c2=O)c1,9%,5%,49%,37%,,,,,,,,,,,,,,,,,
COc1cc([C@@H]2c3cc4c(cc3[C@@H](NC(=O)CCCCCOc3ccc5nc(C)n(-c6ccc([N+](=O)[O-])cc6)c(=O)c5c3)[C@H]3COC(=O)[C@H]23)OCO4)cc(OC)c1OC,5%,5%,49%,41%,Active,Active,Active,Active,Active,Active,Active,Active,Active,Non-toxic,Active,Active,Active,Active,Active,Active,Activity (MCF7 [19]): inactive
COc1cc([C@@H]2c3cc4c(cc3[C@@H](O[C@@H]3O[C@@H]5CO[C@@H](C)O[C@H]5[C@H](O)[C@H]3O)[C@H]3COC(=O)[C@H]23)OCO4)cc(OC)c1O [ETOPOSIDE],9%,6%,18%,67%,,,,,,,Active,Active,,Non-toxic,,,,Active,,,Activity (MCF7 [21]): Active
COc1cc([C@@H]2c3cc4c(cc3[C@@H](NC(=O)CCCCOc3ccc5nc(C)n(-c6ccc(F)cc6)c(=O)c5c3)[C@H]3COC(=O)[C@H]23)OCO4)cc(OC)c1OC,8%,5%,49%,38%,,,,,,,,,,,,,,,,,
COc1ccc(-n2c(C)nc3ccc(OCCCCC(=O)N[C@@H]4c5cc6c(cc5[C@@H](c5cc(OC)c(OC)c(OC)c5)[C@H]5C(=O)OC[C@@H]54)OCO6)cc3c2=O)cc1,7%,10%,44%,39%,,,,,,,,,,,,,,,,,
COc1cc([C@@H]2c3cc4c(cc3[C@@H](NC(=O)CCCCOc3ccc5nc(C)n(-c6ccc([N+](=O)[O-])cc6)c(=O)c5c3)[C@H]3COC(=O)[C@H]23)OCO4)cc(OC)c1OC,5%,5%,51%,40%,,,,,,,,,,,,,,,,,
COc1cc([C@@H]2c3cc4c(cc3[C@@H](NC(=O)CCCCCOc3ccc5nc(C)n(-c6cc(OC)c(OC)c(OC)c6)c(=O)c5c3)[C@H]3COC(=O)[C@H]23)OCO4)cc(OC)c1OC,7%,5%,50%,39%,,,,,,,,,,,,,,,,,
COc1cc([C@@H]2c3cc4c(cc3[C@@H](NC(=O)CCCCCOc3ccc5nc(C)n(-c6ccc(Cl)c(Cl)c6)c(=O)c5c3)[C@H]3COC(=O)[C@H]23)OCO4)cc(OC)c1OC,10%,5%,45%,40%,Active,Active,Active,Active,Active,Active,Active,Active,Active,Non-toxic,Active,Active,Active,Active,Active,Active,inhibition (HUVEC [20]): Active; Activity (MCF7 [21]): Active; Activity (MCF7 [19]): inactive
